Measurements: ChEMBL document CHEMBL1147663, “Structure-activity relationships of bifunctional peptides based on overlapping pharmacophores at opioid and cholecystokinin receptors” (J Med Chem, 2006)

What was measured:
[1] = target: Delta-type opioid receptor (Mus musculus, UniProt P32300); assay: Agonist activity at delta opioid receptor assessed as inhibition of electrically stimulated ICR mouse vas deferens contraction; assay type: functional, tissue-based
How it was run: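 Vas deferens from male ICR mice, in 20 mL baths at 0.5 g tension, Mg-free oxygenated Krebs, 37 °C; electrical stimulation 0.1 Hz, 2.0 ms pulses, supramaximal voltage. Cumulative addition to maximal inhibition; integrity checked with 10 nM DPDPE. IC50 by Hill-equation nonlinear least-squares fit, at least four tissues.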

Mu-type opioid receptor [2] = target: Mu-type opioid receptor (Cavia porcellus, UniProt P97266); assay: Agonist activity at mu opioid receptor assessed as inhibition of electrically stimulated Hartley guinea pig ileum contraction; assay type: functional, tissue-based
How it was run: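 Longitudinal muscle–myenteric plexus strips from male Hartley guinea pig ileum, 1 g tension, oxygenated Krebs at 37 °C; 0.1 Hz, 0.4 ms supramaximal stimulation. […] Integrity checked with 10 nM PL-017. Hill-equation fit, at least four tissues.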

Mu-type opioid receptor [3] = target: T1, Mu-type opioid receptor (Rattus norvegicus, UniProt P33535); assay: Displacement of [3H]DAMGO from rat mu opioid receptor expressed in HN9.10 cells; assay type: cell-based
How it was run: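 HN9.10 cell membranes (50 μg) expressing rMOR, 10 test concentrations with 1.0 nM [3H]DAMGO in 50 mM Tris pH 7.4 with peptidase inhibitors and BSA, 3 h at 25 °C, duplicates; filtration, scintillation counting. Nonspecific with 10 μM naloxone. Ki by Cheng–Prusoff.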

[4] = target: T2, Delta-type opioid receptor (Homo sapiens, UniProt P41143); assay: Activity against [35S]GTP-gamma-S binding to human delta opioid receptor expressed in HN9.10 cells; assay type: functional, cell-based
How it was run: (§1)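 Membranes (10 μg) from HN9.10 cells stably expressing hDOR or rMOR; various drug concentrations in duplicate or triplicate, 90 min at 30 °C in HEPES pH 7.4 with GDP, MgCl2, NaCl, 0.1 nM [35S]GTPγS; filtration, scintillation counting.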

[5] = target: T3, Cholecystokinin receptor type A (Homo sapiens, UniProt P32238); assay: Displacement of [125I]CCK-8(SO3) from human CCK1 receptor expressed in HEK293 cells; assay type: cell-based
T3 sequence (P32238 whole entry): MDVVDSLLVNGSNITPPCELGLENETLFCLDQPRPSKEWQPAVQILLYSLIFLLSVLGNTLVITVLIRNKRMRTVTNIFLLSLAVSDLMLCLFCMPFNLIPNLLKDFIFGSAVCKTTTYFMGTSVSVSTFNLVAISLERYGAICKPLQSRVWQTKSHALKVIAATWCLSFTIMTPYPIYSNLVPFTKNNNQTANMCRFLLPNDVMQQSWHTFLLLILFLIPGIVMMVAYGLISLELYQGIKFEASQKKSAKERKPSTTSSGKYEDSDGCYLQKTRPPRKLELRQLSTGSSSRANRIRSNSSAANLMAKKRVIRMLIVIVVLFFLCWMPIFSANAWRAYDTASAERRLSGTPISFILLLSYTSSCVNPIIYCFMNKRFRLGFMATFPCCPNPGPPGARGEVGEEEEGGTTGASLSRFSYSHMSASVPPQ

[6] = target: T4, Gastrin/cholecystokinin type B receptor (Homo sapiens, UniProt P32239); assay: Displacement of [125I]CCK-8(SO3) from human CCK2 receptor expressed in HEK293 cells; assay type: cell-based
T4 sequence (P32239 whole entry): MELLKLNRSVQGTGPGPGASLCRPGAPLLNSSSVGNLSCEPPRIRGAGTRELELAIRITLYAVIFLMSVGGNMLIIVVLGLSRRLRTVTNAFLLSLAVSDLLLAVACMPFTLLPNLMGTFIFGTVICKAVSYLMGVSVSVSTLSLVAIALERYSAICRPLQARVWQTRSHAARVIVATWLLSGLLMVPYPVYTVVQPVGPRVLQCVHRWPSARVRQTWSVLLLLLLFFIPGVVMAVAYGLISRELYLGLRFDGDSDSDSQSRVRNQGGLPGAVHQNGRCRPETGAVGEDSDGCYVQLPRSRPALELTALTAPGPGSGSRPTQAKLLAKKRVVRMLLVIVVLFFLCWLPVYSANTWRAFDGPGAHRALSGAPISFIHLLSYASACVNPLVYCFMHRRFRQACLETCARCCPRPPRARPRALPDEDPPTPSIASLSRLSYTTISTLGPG

Mu-type opioid receptor [7] = target: T1, Mu-type opioid receptor; assay: (§2) Activity against [35S]GTP-gamma-S binding to rat mu opioid receptor expressed in HN9.10 cells; assay type: functional, cell-based; how it was run: as §1
[8] = target: Mu-type opioid receptor (Rattus norvegicus) (UniProt P33535); assay: as §2; assay type: functional, cell-based; how it was run: as §1
[9] = target: T2, Delta-type opioid receptor; assay: Displacement of [3H]DPDPE from human delta opioid receptor expressed in HN9.10 cells; assay type: cell-based
How it was run: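 HN9.10 cell membranes (50 μg) expressing hDOR, 10 test concentrations with 1.0 nM [3H]DPDPE in 50 mM Tris pH 7.4 with peptidase inhibitors and BSA, 3 h at 25 °C, duplicates; filtration, scintillation counting. Nonspecific with 10 μM naloxone. Ki by Cheng–Prusoff.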

[10] = target: T4, Gastrin/cholecystokinin type B receptor; assay: Antagonist activity at CCK2 receptor expressed in HEK293 cells assessed as accumulation of [3H]inositol phosphates by PI assay; assay type: functional, cell-based

T2 sequence (P41143 whole entry): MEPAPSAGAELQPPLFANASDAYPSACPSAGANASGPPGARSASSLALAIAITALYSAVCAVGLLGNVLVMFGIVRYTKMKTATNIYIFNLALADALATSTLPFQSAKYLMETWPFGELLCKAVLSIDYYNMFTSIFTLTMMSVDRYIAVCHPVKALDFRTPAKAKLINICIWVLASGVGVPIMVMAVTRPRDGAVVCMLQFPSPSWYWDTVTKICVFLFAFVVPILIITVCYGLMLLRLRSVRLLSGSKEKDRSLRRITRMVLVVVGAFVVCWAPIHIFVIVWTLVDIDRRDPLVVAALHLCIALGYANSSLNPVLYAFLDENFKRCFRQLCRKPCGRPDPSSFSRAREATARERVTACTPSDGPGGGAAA
Sequence of Delta-type opioid receptor (Mus musculus, UniProt P32300) (P32300 whole entry): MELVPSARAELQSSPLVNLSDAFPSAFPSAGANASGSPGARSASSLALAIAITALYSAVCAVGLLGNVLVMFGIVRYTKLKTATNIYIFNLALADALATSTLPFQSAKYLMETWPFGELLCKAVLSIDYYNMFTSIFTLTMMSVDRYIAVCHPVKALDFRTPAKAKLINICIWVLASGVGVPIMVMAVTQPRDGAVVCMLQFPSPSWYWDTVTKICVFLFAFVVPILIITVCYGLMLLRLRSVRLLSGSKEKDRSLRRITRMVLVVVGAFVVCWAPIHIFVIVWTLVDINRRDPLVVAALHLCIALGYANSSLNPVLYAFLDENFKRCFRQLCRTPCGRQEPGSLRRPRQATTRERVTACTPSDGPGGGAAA
Sequence of Mu-type opioid receptor (Cavia porcellus, UniProt P97266) (P97266 whole entry): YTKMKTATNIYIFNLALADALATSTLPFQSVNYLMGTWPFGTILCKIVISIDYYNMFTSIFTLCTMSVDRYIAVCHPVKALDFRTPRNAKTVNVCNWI
T1 sequence (P33535 whole entry): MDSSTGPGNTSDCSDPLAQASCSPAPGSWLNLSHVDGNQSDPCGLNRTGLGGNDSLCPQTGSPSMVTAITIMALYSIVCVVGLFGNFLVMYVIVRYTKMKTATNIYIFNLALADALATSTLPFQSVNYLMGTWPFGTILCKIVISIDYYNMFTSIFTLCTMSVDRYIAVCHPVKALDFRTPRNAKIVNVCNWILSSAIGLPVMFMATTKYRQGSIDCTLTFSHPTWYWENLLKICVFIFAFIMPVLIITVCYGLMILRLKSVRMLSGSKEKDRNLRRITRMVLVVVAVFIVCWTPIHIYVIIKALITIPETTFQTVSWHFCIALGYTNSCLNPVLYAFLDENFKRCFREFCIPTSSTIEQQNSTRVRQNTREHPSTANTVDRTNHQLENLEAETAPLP
Sequence of Mu-type opioid receptor (Rattus norvegicus) (P33535 whole entry): as above

| Structure (SMILES) | IC50 [1] | IC50 (Mu-type opioid receptor [2]) | IC50 (Mu-type opioid receptor [3]) | Ki (Mu-type opioid receptor [3]) | EC50 [4] | Emax [4] | IC50 [5] | Ki [5] | IC50 [6] | Ki [6] | EC50 (Mu-type opioid receptor [7]) | Emax [8] | IC50 [9] | Ki [9] | EC50 [10] |
| --- | --- | --- | --- | --- | --- | --- | --- | --- | --- | --- | --- | --- | --- | --- | --- |
| CCCC[C@H](NC(=O)[C@@H](Cc1c[nH]c2ccccc12)NC(=O)CNC(=O)[C@@H](C)NC(=O)[C@@H](N)Cc1ccc(O)cc1)C(=O)N[C@@H](CC(=O)O)C(=O)N[C@@H](Cc1ccccc1)C(N)=O | 1300 nM | 2300 nM | 1290 nM | 590 nM | 130 nM | 91% | 6460 nM | 6500 nM | 2690 nM | 2700 nM | 350 nM | 110% | 2000 nM | 860 nM | 330 nM |
| CCCC[C@H](NC(=O)[C@@H](Cc1c[nH]c2ccccc12)NC(=O)CNC(=O)[C@@H](Cc1ccccc1)NC(=O)[C@@H](N)Cc1ccc(O)cc1)C(=O)N[C@@H](CC(=O)O)C(=O)N[C@@H](Cc1ccccc1)C(N)=O | 170 nM | 2700 nM | 708 nM | 300 nM | 130 nM | 170% | 1950 nM | 2000 nM | 1740 nM | 1700 nM | 45 nM | 160% | 398 nM | 170 nM | – |
| CCCC[C@H](NC(=O)[C@H](Cc1c[nH]c2ccccc12)NC(=O)CNC(=O)[C@@H](C)NC(=O)[C@@H](N)Cc1ccc(O)cc1)C(=O)N[C@@H](CC(=O)O)C(=O)N[C@@H](Cc1ccccc1)C(N)=O | 45 nM | 160 nM | 18.2 nM | 7.8 nM | 5.9 nM | 74% | 5750 nM | 5700 nM | 145 nM | 150 nM | 12 nM | 86% | 0.525 nM | 0.22 nM | 8 nM |
| CCCC[C@@H](C(=O)N[C@@H](CC(=O)O)C(=O)N[C@@H](Cc1ccccc1)C(N)=O)N(C)C(=O)[C@@H](Cc1c[nH]c2ccccc12)NC(=O)CNC(=O)[C@@H](C)NC(=O)[C@@H](N)Cc1ccc(O)cc1 | 63 nM | 150 nM | 50.1 nM | 22 nM | 23 nM | 56% | 316 nM | 320 nM | 1.55 nM | 1.5 nM | 38 nM | 44% | 3.47 nM | 1.5 nM | 6.6 nM |
| CCCC[C@@H](NC(=O)[C@@H](N)Cc1ccc(O)cc1)C(=O)NCC(=O)N[C@@H](Cc1c[nH]c2ccccc12)C(=O)N(C)[C@@H](CCCC)C(=O)N[C@@H](CC(=O)O)C(=O)N[C@@H](Cc1ccccc1)C(N)=O | 9 nM | 48 nM | 58.9 nM | 25 nM | 15 nM | 150% | – | – | 3.8 nM | 3.8 nM | 110 nM | 70% | 4.68 nM | 2 nM | 19 nM |
| CCCC[C@@H](C(=O)N[C@@H](CC(=O)O)C(=O)N[C@@H](Cc1ccccc1)C(N)=O)N(C)C(=O)[C@H](Cc1c[nH]c2ccccc12)NC(=O)CNC(=O)[C@@H](C)NC(=O)[C@@H](N)Cc1ccc(O)cc1 | 66 nM | 470 nM | 89.1 nM | 39 nM | 120 nM | 270% | 5130 nM | 5100 nM | 1.62 nM | 1.6 nM | 18 nM | 73% | 5.25 nM | 2.2 nM | 4.6 nM |
| CCCC[C@@H](C(=O)N[C@@H](CC(=O)O)C(=O)N[C@@H](Cc1ccccc1)C(N)=O)N(C)C(=O)[C@H](Cc1c[nH]c2ccccc12)NC(=O)CNC(=O)[C@@H](Cc1ccccc1)NC(=O)[C@@H](N)Cc1ccc(O)cc1 | 65 nM | 100 nM | 245 nM | 100 nM | 2.5 nM | 84% | 3630 nM | 3600 nM | 15.1 nM | 15 nM | 22 nM | 300% | 18.6 nM | 1 nM | 16 nM |
